Compound activity: PubChem BioAssay, several laboratories
MT1-MMP act inh – MT1-MMP (human) activation inhibition | P50281 | HT1080 RFP-PRO-GFP cells, GFP/RFP ratio fluorescence, overnight; percent of plate control window, DMSO zero | GFP/RFP ratio change, % at 20 µM | 0.061% of 360,000 active | AID 651647;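 active = GFP/RFP ratio change of at least 30% with cell ATP level not reduced by more than half and red fluorescence within 50% of control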
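Material – HT1080 RFP-PRO-GFP cells · Control set – DMSO wells and RFP-L50D-GFP cells · Incubation – overnight cell settling, then overnight compound exposure, 37 °C, 5% CO2 · Compound dosing – single-point 20 µM compound, 1% DMSO · Read-out – GFP/RFP fluorescence ratio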
NR2E3 ag-1 – activates human NR2E3 receptor; inhibition of corepressor binding, % at 3.98 µM; CHO-S Gal4-NCOR/VP16-NR2E3 two-hybrid, luciferase; 0.35% of 360,000 active; Q9Y5X4;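 active = inhibition above the mean of all tested compounds plus 3 SD, cut at about 70% in these data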;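 also: higher means lower luciferase signal from less NR2E3 corepressor binding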
Target sequence (Q9Y5X4 whole entry, looked up, the tested form may be a part): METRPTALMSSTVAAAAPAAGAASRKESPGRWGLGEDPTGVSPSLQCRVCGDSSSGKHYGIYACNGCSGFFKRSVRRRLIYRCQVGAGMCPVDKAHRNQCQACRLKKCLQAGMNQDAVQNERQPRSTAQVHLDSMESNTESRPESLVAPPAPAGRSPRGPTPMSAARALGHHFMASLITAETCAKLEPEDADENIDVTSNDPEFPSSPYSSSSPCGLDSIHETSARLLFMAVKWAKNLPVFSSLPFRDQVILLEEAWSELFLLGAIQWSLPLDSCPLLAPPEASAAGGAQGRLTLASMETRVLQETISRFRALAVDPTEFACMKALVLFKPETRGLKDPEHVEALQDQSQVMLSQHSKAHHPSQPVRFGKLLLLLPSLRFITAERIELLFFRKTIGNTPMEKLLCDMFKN
PG9 binder – PG9 antibody binding by small molecule. AID 624416. 0.43% of 360,000 active. TR-FRET gp120-PG9 antibody binding. inhibition, % at 6.7 µM; in the data active = inhibition above about 8.5%
NR2E3 ag-2 – agonists of human nuclear receptor NR2E3; 0.12% of 320,000 active; inhibition of corepressor binding, % at 4.78 µM; Q9Y5X4; GST-NR2E3/biotin-RetCOR TR-FRET, 1536-well;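 active = percent inhibition above the cutoff of mean plus 3 SD of all tested compounds, set per screening campaign, cut at about 20% in these data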
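Format: 1536-well format; test system: GST-NR2E3 and biotin-RetCOR proteins; read-out basis: percent inhibition of TR-FRET ratio; timing: 5 h incubation at 4 °C; detection: time-resolved FRET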
SKN-1 block – inhibitors of C. elegans SKN-1; C. elegans VP596 Pgst-4::GFP/RFP ratio, acrylamide-induced, 24 h; inhibition, % at 21.8 µM; 0.49% of 360,000 active;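 active = interference check ratio from 0.5 to 1.5 plus GFP to RFP signal ratio inhibition reaching or exceeding a fixed threshold, cut at about 30% in these data, passing the limit was not always enough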
NR1D1 modulator – modulates human Rev-erb alpha binding to DNA; 0.79% of 370,000 active; activity, % at 10 µM; Rev-erbα–FITC-DNA binding, fluorescence polarization, 90 min;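 active = activity above about 14%, limit read from the data; passing the limit was not always enough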
NR2E3 ag conf – NR2E3 agonism confirmed in two-hybrid assay | 51% of 2,300 active | inhibition, % at 3.98 µM | AID 624378 | CHO-S mammalian two-hybrid NR2E3-NCOR, luciferase luminescence | shares compounds with NR2E3 ag-1;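 active = average inhibition above a cutoff equal to the mean inhibition of all tested compounds plus one SD, cut at about 70% in these data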
VP16 counter – reduces GAL4-VP16 reporter signal in NR2E3 counterscreen | shares compounds with NR2E3 ag-1 | CHO-S GAL4-VP16 luciferase reporter, luminescence | inhibition, % at 3.98 µM | 29% of 2,300 active;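 active = mean inhibition above a cutoff equal to the average over all tested compounds plus one standard deviation, cut at about 70% in these data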;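 also: luciferase from a UAS reporter driven by GAL4-VP16 transactivation; higher means less reporter light so more repression of VP16 activity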
Large screens that a line does not name were inactive (follow-up assays come after a bar, where shown). An excerpt weighted towards active compounds, which were near 1.9% of everything screened.

CCc1ccc(-c2nc(CSCC(=O)NCc3ccco3)c(C)o2)cc1	NR2E3 ag-1 100.6 (no result: NR2E3 ag-2) | NR2E3 ag conf 96.0 | VP16 counter 95.9
COc1ccc(CNS(=O)(=O)c2ccc(-c3cc(C)no3)cc2)cc1	none | NR2E3 ag conf inactive | VP16 counter inactive
Cc1cc(C(=O)COC(=O)c2cccnc2Cl)c(C)n1CC1CCCO1 (stereo not given)	none | NR2E3 ag conf inactive | VP16 counter inactive
COC(=O)c1sc(NC(=O)c2cc(-c3ccccc3)nc3ccccc23)c(C#N)c1C	none | NR2E3 ag conf inactive | VP16 counter inactive
CC(C)(C)C(=O)Nc1ccc(N=Nc2ccccc2)cc1	none | NR2E3 ag conf inactive | VP16 counter inactive
CCC(C)C1NC(=O)C(CCN)NC(=O)C(NC(=O)C(CCN)NC(=O)C(NC(=O)C(CCN)NC(=O)CCCCC(C)C)C(C)O)CCNC(=O)C(C(C)O)NC(=O)C(CCN)NC(=O)C(CCN)NC(=O)C(C(C)CC)NC1=O (stereo not given)	none (no result: MT1-MMP act inh, NR2E3 ag-1, PG9 binder, NR2E3 ag-2, SKN-1 block)
COC(=O)[C@]12C[C@H](CC(=O)NCCC(C)C)C(=O)N(Cc3ccc(Cl)cc3Cl)C1=C[C@H](COCc1ccccc1)O[C@@H]2C	none (no result: MT1-MMP act inh, NR2E3 ag-1, PG9 binder, NR2E3 ag-2, SKN-1 block)
Oc1[nH]c2ccccc2c1N=NC(=S)N1CCOCC1	NR2E3 ag-1 101.3 (no result: PG9 binder, NR1D1 modulator) | NR2E3 ag conf 74.5 | VP16 counter inactive
Cc1c(C(=O)Nc2ccc3c(c2)OCCO3)sc2nc(-c3ccccc3)cn12	none | NR2E3 ag conf inactive | VP16 counter inactive
COCCN1Cc2cc(C(=O)OC)c3c(c2C1=O)c1cc(F)ccc1n3S(=O)(=O)c1cccc(C)c1	none (no result: MT1-MMP act inh, NR2E3 ag-1, NR2E3 ag-2, SKN-1 block)
O=C(c1cc(COc2cccc3cnccc23)on1)N1CCCC(CCCO)C1 (stereo not given)	NR2E3 ag-1 109.6 | NR2E3 ag conf 98.7 | VP16 counter 92.9
Cc1nc(SCC(=O)Nc2ccc3c(c2)OCO3)c(C#N)c2c1CCCC2	none
COc1ccc(NS(=O)(=O)c2cccc(C(=O)OCC(=O)N3CCN(c4ccc(OC)cc4)CC3)c2)cc1	none | NR2E3 ag conf inactive | VP16 counter inactive
Cc1ccc(NC(=O)Nn2cnnc2)cc1Cl	none
Cc1ccc(F)cc1CNC(=O)c1cc(COc2ccc3ncccc3c2)on1	NR2E3 ag-1 79 | NR2E3 ag conf 96 | VP16 counter 86
CCC(=O)c1cc2c(cc1NC(=O)c1ccc(C)cc1)OCCO2	none
Cc1cc(NS(=O)(=O)c2ccc(NC(=O)c3cc(-c4ccccc4Cl)nc4ccccc34)cc2)no1	none
CC(=O)Nc1ccc(S(=O)(=O)N2CCN=C2SCc2ccc([N+](=O)[O-])cc2)cc1	none | NR2E3 ag conf 79 | VP16 counter inactive
Cc1cc(C(=O)COC(=O)c2ccccc2O)c(C)n1Cc1cccs1	NR2E3 ag-1 91 | NR2E3 ag conf 80 | VP16 counter 71
CCOC(=O)CNC(=O)c1sc(NC(=O)c2ccccc2)nc1C	none | NR2E3 ag conf inactive | VP16 counter inactive
Cc1nc(NCc2ccco2)c2c(C)c(C)sc2n1	NR2E3 ag-1 97 | NR2E3 ag conf 95 | VP16 counter inactive
CN1C(=O)[C@@]2(O[C@H]3[C@H]4C=C[C@@H]([C@H]5C(=O)N(Cc6ccccc6)C(=O)[C@@H]45)N3C3=C2C(=O)CC3)c2ccccc21	none (no result: MT1-MMP act inh, NR2E3 ag-1, NR2E3 ag-2, SKN-1 block)
Cc1cc(NC2CCCC2)n2ncc(-c3ccccc3)c2n1	none | NR2E3 ag conf inactive | VP16 counter inactive
Cc1ccc(NC(=O)O/N=C/c2c(C)nn(C(C)(C)C)c2C)cc1Cl	NR2E3 ag-1 99.9 | NR2E3 ag conf 82.7 | VP16 counter 95.6
N=C(N)SCc1ccc(Cl)cc1Cl	none
O=C(CCCc1ccccc1)c1ccc2c(c1)OCCO2	none | NR2E3 ag conf inactive | VP16 counter inactive
COCCn1c(C)cc(C(=O)COC(=O)c2ccccc2Br)c1C	NR2E3 ag-1 79.0 | NR2E3 ag conf inactive | VP16 counter inactive
Cc1cc(=O)[nH]c(SCC(=O)Nc2ccc3c(c2)CCC3)c1C#N	none | NR2E3 ag conf inactive | VP16 counter inactive
COC(=O)c1cc2c(c3c4cc(OC)ccc4n(S(=O)(=O)c4ccc(OC)cc4)c13)C(=O)N(Cc1ccc(C(F)(F)F)cc1)C2	none (no result: MT1-MMP act inh, NR2E3 ag-1, NR2E3 ag-2, SKN-1 block)
CCCCC1=CC2=C(c3ccco3)C(=O)C(C)(OC(=O)c3ccc(OC)cc3)C(=O)C2=CN1CCCOC(C)C (stereo not given)	none
Clc1ccc(N/N=C/c2cccnc2)cc1	none
Cc1onc(-c2ccccc2Cl)c1C(=O)Nc1nc2c(s1)CCCC2	NR2E3 ag-1 81.9 | NR2E3 ag conf 86.5 | VP16 counter inactive
O=C(O)[C@@H]1C[C@@H](O)CN1	none (no result: MT1-MMP act inh, NR2E3 ag-1, NR2E3 ag-2, SKN-1 block)
COc1ccc(NS(=O)(=O)c2ccc3c(c2)Cc2ccccc2-3)cn1	NR2E3 ag-1 85 | NR2E3 ag conf 93 | VP16 counter 77
COc1ccccc1CNc1nc(NC(C)C)nc2cc(-c3ccccc3)sc12	none (no result: NR2E3 ag-2)
CCCCCCCCn1c(=O)c(C(=O)OC)c(N)c2ccccc21	none | NR2E3 ag conf 85 | VP16 counter inactive
N=C1SCC(=O)N1c1ncc(Cc2ccccc2Cl)s1	NR2E3 ag-1 100.4 (no result: NR2E3 ag-2) | NR2E3 ag conf 89.9 | VP16 counter inactive
Cn1cccc1[C@]1(O)C(=O)Nc2ccc(F)cc21	none (no result: MT1-MMP act inh, NR2E3 ag-1, PG9 binder, NR2E3 ag-2, SKN-1 block)
CCc1ccccc1Nc1nn2c(=O)c3ccc(C(=O)NCc4ccccn4)cc3nc2s1	NR2E3 ag-1 71 | NR2E3 ag conf 76 | VP16 counter inactive
COc1ccc(COC(=O)c2cc([N+](=O)[O-])ccc2N2CCOCC2)cc1F	none | NR2E3 ag conf inactive | VP16 counter inactive
Cn1nc(CC(=O)Nc2ccc(N3CCN(C(=O)OC(C)(C)C)CC3)cc2)c2ccccc2c1=O	NR2E3 ag-1 76 | NR2E3 ag conf 90 | VP16 counter 79
O=C1c2ccccc2C(=O)N1c1ncc(Cc2ccc(Cl)cc2)s1	none
COc1cc(NC(=O)COc2cc(O)c3c(c2)OC(C)(C)CC3=O)cc(OC)c1OC	NR2E3 ag-1 82 | NR2E3 ag conf inactive | VP16 counter 84
COC(=O)N1C[C@H](OCc2cn(-c3cc(Cl)cc(Cl)c3)nn2)[C@H](OCc2cn(-c3cc(Cl)cc(Cl)c3)nn2)C[C@@H]1c1ccccc1Br	none (no result: MT1-MMP act inh, NR2E3 ag-1, NR2E3 ag-2, SKN-1 block)
